# Data: PubChem BioAssay AID2607 (Broad Institute, 2010)
# pEC50: −log10 of the molar value.
# Tested on: DRD fibroblasts (non-viral oncogenic) viability, Alamar Blue fluorescence, 48 h
# Experiment: cytotoxicity in DRD fibroblasts, dose response, cell-based, fluorescence, Alamar Blue, powder samples (AID 2607)
# Procedure, shortened: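 Assay system – DRD fibroblasts · Amount – 1000 DRD cells per well · Dosing – two-fold dilution series, 0.01 to 5.33 µg/mL final compound · Buffer or medium – DMEM/M199 plus FBS · Incubation – 48 h compound at 37 °C, ~16 h dye · Technique – Alamar blue fluorescence, excitation 544 nm, emission 590 nm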
row,SMILES,pEC50
1,COc1ccc(C(C(=O)NC2CCCCC2)N(C(=O)CCl)c2ccc(C)cc2)cc1 (centres undefined),6.84
2,Nc1nc(CCl)nc(Nc2ccc3ccccc3c2)n1,7.09
3,Cc1ccc(C2CC(c3cccs3)=NN2C(=O)CCl)cc1 (centres undefined),5.92
4,COc1ccc(CN(CCC(c2ccccc2)c2ccc(OC(C)C)cc2)C(=O)CCl)cc1OC (centres undefined),6.21
5,COc1ccc(N(C(=O)CCl)C(C(=O)NCCc2ccccc2)c2cccs2)cc1Cl (centres undefined),7.47
6,COc1ccc(N(C(=O)CCl)C(C(=O)NCCc2ccccc2)c2cccs2)cc1 (centres undefined),6.67
7,C=CCOc1ccccc1CN(C(=O)CCl)c1ccc2c(c1)OCO2,5.94
8,COC(=O)[C@@H]1Cc2c([nH]c3ccccc23)C(C)(C)N1C(=O)CCl,6.33
9,O=C(CCl)N=c1sccn1Cc1ccccc1Cl,6.74
10,CCCCCCCN(C(=O)CCl)c1cccc(C)c1,6.77
11,COc1cccc(N(C(=O)CCl)C(C(=O)NCCc2ccccc2)c2cccs2)c1 (centres undefined),6.84
12,COc1ccc(C(C(=O)NC2CCCCC2)N(C(=O)CCl)c2cccc(Cl)c2)cc1 (centres undefined),6.86
13,Cc1ccc(N(C(=O)CCl)C(C(=O)NC2CCCCC2)c2cccnc2)cc1C (centres undefined),6.83
14,CCOc1ccc(Nc2nc(N)nc(CCl)n2)cc1,6.74
